# Experimental data pooled from the literature.
# Compare with care: the assays were run in different laboratories.
# Matrix: plasma
SMILES,system,setting,half-life
COc1ccc([C@@H]2CN(C(=O)[C@@H](O)CO)C[C@@]2(C)[C@@H](C)O)cc1OC1CN(c2ccc(C)cn2)C1,human,"oral, 40 mg, single dose, healthy volunteers",12.1 h
COc1cc(C(=O)NC2CCN(C)CC2)c(F)cc1Nc1ncc(C(F)(F)F)c(Oc2cccc3c2C(=O)N(C)C3)n1,human,"oral, 100 mg, multiple doses, once daily, patients",18.9 h
CC(C)(Sc1ccncc1-c1ccc(C#N)c2ccccc12)C(=O)O,male human,"oral, 40 mg, single dose, fasted, healthy volunteers",9.51 h
COCCOc1cnc2ccn([C@H](C)c3nnc4c(F)cc(-c5cnn(C)c5)cn34)c(=O)c2c1,human,"oral, 100 mg, multiple doses, once daily, patients",9.1 h
CO[C@H]1CC[C@H](N2C(=O)CNc3ncc(-c4ccc(C(C)(C)O)nc4)nc32)CC1,human,"oral, 45 mg, patients",4.86 h
CO[C@@H]1[C@H](OC(=O)N2CC(CCN3CCOCC3)C2)CC[C@]2(CO2)[C@H]1[C@@]1(C)O[C@@H]1CC=C(C)C,human,"subcutaneous, 3.6 mg, single dose, healthy volunteers",0.47 h
CC(C)(O)c1ccccc1-c1ccc2[nH]c(/C=C/c3ccc(C(F)(F)F)cc3)nc2c1,male human,"oral, 120 mg, single dose, fasted, healthy volunteers",63 h
CC(C)n1cc(C#N)c2cc(-n3cc(C(=O)O)cn3)ccc21,human,"oral, 10 mg, single dose, fasted, healthy volunteers",5.1 h
C[C@@H](Nc1cc(F)cc(F)c1)c1cc(C(=O)N(C)C)cc2c(=O)cc(N3CCOCC3)oc12,human,"oral, 240 mg, single dose, patients",6.23 h
Cn1cc(-c2ccc(S(=O)(=O)[C@@H]3C[C@@H](C(=O)NC4(C#N)CC4)N(C(=O)C4(C(F)(F)F)CC4)C3)c(C(F)(F)F)c2)cn1,human,"oral, 3 mg, single dose, fasted, healthy volunteers",5.69 h
c1cnc2ccc(Nc3nc(NC4CC4)c4nc[nH]c4n3)cc2c1,human,"oral, 50 mg/m², patients",2 h
